{
  "source": "ChEMBL document CHEMBL3414437",
  "about": "“Synthesis of CDDO-amino acid-nitric oxide donor trihybrids as potential antitumor agents against both drug-sensitive and drug-resistant colon cancer” (J Med Chem, 2015)",
  "key": {"[1]": {"test_system": "HCT-8", "assay": "(§1) Antiproliferative activity against human HCT8 cells assessed as inhibition of cell proliferation at 1 uM after 72 hrs by MTT assay", "format": "functional", "procedure,_shortened": "(§2)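 Cells grown in DMEM with 10% FBS and exposed to compound at 1 µM for 72 h. Proliferation measured by MTT at 570 nm and expressed as % inhibition versus untreated cells. Mean ± SD of three independent experiments.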"}, "[2]": {"test_system": "HCT-8", "assay": "Inhibition of HIF-1alpha protein expression in human HCT8 cells at 1 uM incubated for 24 hrs by Western blotting method", "format": "functional, cell-based", "procedure,_shortened": "(§3)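 Cells (1 x 10^6) grown 24 h in 6 cm dishes, then exposed in duplicate for 24 h to 0.25, 0.5 or 1 µM compound, with or without PTIO. Lysates (20 µg/lane) were run on 7.5% SDS-PAGE, blotted to PVDF and blocked in 5% milk. HRP secondaries with ECL detection; bands quantified by densitometry against β-actin or GAPDH. Three separate experiments, mean ± SD.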"}, "[3]": {"target": "RAC-alpha serine/threonine-protein kinase (Homo sapiens) (UniProt P31749)", "sequence (P31749 whole entry)": "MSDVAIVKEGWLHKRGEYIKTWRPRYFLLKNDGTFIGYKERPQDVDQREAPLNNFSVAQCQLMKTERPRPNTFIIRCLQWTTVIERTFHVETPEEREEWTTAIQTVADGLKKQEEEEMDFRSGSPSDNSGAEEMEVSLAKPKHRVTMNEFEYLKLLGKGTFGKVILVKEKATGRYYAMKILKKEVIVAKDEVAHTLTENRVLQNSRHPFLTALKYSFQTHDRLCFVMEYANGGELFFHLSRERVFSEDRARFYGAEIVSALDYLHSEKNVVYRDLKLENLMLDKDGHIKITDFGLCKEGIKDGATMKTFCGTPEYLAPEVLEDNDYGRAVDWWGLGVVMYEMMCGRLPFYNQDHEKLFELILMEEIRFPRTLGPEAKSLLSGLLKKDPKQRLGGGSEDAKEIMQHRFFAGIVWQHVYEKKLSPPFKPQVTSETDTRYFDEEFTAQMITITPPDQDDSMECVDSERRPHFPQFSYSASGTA", "assay": "Inhibition of AKT protein phosphorylation in human HCT8 cells at 1 uM incubated for 24 hrs by Western blotting method", "format": "cell-based", "details": "HCT-8", "procedure,_shortened": "as §3"}, "[4]": {"test_system": "HCT-8", "assay": "Inhibition of ERK protein phosphorylation in human HCT8 cells at 1 uM incubated for 24 hrs by Western blotting method", "format": "cell-based", "procedure,_shortened": "as §3"}, "[5]": {"test_system": "Mus musculus", "assay": "Toxicity in nude BALB/c mouse xenografted with FU-resistant human HCT8 cells assessed as abnormal color changes in lung at 59.4 umol/kg administered as via oral gavage daily for 21 days", "format": "organism-based, HCT-8", "details": "in vivo, 504 h", "procedure,_shortened": "(§4)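 Male BALB/c nude mice aged 6-8 weeks, implanted s.c. in the right flank with HCT-8/5-FU cells (2 × 10^6). Once tumors reached 180-200 mm3 (days 9-11), randomized to daily gavage for 21 days in cremophor-EL/DMSO/PBS (1:1:8), 0.2 mL. At the end, liver, kidney, lung and heart checked for size, colour and weight. n = 8 per group.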"}, "[6]": {"assay": "as §1", "format": "functional", "details": "HCT-8, 72 h, read-out: GI", "procedure,_shortened": "as §2"}, "[7]": {"test_system": "HCT-8", "assay": "Induction of nitric oxide release in human HCT8 cells at 100 uM incubated for 150 mins by Griess assay", "format": "functional, cell-based", "procedure,_shortened": "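Cells (1 × 10^6/well) treated in triplicate with compound at 100 µM for 150 min. Lysates mixed with Griess reagent for 10 min at 37 °C and read at 540 nm. Nitrite quantified from a sodium nitrite standard curve; 0.4% DMSO-treated cells served as background. Mean ± SD of three experiments.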"}, "[8]": {"test_system": "HCT-8", "assay": "Antiproliferative activity against human HCT8 cells assessed as inhibition of cell proliferation at 0.25 uM after 24 hrs by MTT assay", "format": "functional, cell-based"}, "[9]": {"test_system": "HCT-8", "assay": "Antiproliferative activity against human HCT8 cells assessed as inhibition of cell proliferation at 0.25 uM dosed 1 hr after NO scavenger carboxy-PTIO treatment and measured after 24 hrs by MTT assay", "format": "functional"}, "[10]": {"test_system": "HCT-8", "assay": "Induction of apoptosis in human HCT8 cells incubated for 24 hrs by FITC-Annexin-V and propidium iodide staining based flow cytometry", "format": "functional, cell-based"}, "[11]": {"target": "Signal transducer and activator of transcription 3 (Homo sapiens) (UniProt P40763)", "sequence (P40763 whole entry)": "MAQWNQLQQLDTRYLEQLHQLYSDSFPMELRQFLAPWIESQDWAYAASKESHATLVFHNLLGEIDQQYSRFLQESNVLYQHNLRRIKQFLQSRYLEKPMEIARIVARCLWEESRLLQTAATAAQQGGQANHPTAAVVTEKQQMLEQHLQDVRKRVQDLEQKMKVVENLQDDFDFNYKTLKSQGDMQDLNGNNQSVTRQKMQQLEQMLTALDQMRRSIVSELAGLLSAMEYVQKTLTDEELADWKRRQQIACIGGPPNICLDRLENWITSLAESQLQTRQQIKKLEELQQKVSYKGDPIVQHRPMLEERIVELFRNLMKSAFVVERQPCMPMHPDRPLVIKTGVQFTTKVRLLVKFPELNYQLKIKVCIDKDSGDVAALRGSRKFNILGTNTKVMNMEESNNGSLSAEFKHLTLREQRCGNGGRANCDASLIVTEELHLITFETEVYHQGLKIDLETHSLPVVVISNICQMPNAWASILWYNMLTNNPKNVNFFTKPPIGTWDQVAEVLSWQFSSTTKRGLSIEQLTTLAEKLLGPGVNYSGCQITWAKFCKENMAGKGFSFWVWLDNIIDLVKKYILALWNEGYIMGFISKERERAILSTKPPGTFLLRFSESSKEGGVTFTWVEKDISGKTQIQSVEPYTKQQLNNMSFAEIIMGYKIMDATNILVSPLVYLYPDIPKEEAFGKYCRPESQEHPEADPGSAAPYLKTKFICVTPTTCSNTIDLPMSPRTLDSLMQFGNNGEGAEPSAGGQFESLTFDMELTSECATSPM", "assay": "Inhibition of STAT3 protein phosphorylation in FU-resistant human HCT8 cells at 0.25 to 1 uM incubated for 24 hrs by Western blotting method", "format": "cell-based", "details": "HCT-8", "procedure,_shortened": "as §3"}, "[12]": {"target": "RAC-alpha serine/threonine-protein kinase (Homo sapiens) (UniProt P31749)", "assay": "Inhibition of AKT protein phosphorylation in human HCT8 cells at 0.25 to 1 uM incubated for 24 hrs by Western blotting method", "format": "cell-based", "details": "HCT-8", "procedure,_shortened": "as §3"}, "[13]": {"test_system": "HCT-8", "assay": "Inhibition of P-gp protein expression in FU-resistant human HCT8 cells at 0.25 to 1 uM incubated for 24 hrs by Western blotting method", "format": "functional, cell-based", "procedure,_shortened": "as §3"}, "[14]": {"target": "ATP-dependent translocase ABCB1 (Homo sapiens, UniProt P08183)", "sequence (P08183 whole entry)": "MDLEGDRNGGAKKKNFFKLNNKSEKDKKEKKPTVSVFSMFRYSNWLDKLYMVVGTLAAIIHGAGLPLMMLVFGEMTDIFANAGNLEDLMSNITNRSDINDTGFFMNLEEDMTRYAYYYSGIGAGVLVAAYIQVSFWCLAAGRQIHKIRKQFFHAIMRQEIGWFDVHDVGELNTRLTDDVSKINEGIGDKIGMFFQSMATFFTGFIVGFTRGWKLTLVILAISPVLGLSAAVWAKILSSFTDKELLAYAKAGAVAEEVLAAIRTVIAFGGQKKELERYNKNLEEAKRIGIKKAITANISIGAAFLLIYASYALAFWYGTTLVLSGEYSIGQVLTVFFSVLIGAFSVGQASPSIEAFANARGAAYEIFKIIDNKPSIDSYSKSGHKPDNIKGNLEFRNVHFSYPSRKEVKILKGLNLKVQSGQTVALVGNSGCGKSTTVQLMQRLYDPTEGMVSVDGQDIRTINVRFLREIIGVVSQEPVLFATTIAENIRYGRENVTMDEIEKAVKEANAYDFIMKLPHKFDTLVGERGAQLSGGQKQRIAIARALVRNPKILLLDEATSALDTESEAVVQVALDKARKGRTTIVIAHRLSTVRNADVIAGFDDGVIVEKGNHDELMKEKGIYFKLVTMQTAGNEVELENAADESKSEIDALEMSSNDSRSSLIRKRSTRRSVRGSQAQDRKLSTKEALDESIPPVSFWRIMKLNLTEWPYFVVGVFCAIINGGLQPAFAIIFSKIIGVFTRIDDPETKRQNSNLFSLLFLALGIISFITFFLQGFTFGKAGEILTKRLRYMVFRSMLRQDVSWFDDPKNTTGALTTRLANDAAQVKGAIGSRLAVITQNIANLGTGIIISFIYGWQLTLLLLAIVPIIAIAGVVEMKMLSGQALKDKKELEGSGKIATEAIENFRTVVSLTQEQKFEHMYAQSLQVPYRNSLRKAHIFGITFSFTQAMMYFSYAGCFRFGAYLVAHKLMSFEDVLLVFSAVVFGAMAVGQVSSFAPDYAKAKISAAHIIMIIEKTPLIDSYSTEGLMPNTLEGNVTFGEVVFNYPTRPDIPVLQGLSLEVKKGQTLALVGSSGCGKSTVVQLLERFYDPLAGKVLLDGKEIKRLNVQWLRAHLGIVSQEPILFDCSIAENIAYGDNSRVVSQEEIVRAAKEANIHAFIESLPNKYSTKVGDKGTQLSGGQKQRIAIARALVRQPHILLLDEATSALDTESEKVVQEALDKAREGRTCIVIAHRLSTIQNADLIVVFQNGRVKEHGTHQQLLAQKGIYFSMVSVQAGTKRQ", "assay": "Induction of nitrosylation of P-gp protein in FU-resistant human HCT8 cells at 0.25 to 1 uM incubated for 24 hrs by Western blotting method", "format": "cell-based", "details": "hct-8, 24 h", "procedure,_shortened": "(§5)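 HCT-8/5-FU cells (1 × 10^6) treated in duplicate for 24 h with 0.25, 0.5 or 1 µM test compound or 1 µM reference, with or without PTIO. Lysates immunoprecipitated overnight at 4 °C with anti-nitrotyrosine antibody on protein G beads. Eluates blotted with specific anti-Pgp, anti-MRP1 or anti-BCRP antibodies and quantified by densitometry. Mean ± SD of three experiments.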"}, "[15]": {"target": "Multidrug resistance-associated protein 1 (Homo sapiens, UniProt P33527)", "sequence (P33527 whole entry)": "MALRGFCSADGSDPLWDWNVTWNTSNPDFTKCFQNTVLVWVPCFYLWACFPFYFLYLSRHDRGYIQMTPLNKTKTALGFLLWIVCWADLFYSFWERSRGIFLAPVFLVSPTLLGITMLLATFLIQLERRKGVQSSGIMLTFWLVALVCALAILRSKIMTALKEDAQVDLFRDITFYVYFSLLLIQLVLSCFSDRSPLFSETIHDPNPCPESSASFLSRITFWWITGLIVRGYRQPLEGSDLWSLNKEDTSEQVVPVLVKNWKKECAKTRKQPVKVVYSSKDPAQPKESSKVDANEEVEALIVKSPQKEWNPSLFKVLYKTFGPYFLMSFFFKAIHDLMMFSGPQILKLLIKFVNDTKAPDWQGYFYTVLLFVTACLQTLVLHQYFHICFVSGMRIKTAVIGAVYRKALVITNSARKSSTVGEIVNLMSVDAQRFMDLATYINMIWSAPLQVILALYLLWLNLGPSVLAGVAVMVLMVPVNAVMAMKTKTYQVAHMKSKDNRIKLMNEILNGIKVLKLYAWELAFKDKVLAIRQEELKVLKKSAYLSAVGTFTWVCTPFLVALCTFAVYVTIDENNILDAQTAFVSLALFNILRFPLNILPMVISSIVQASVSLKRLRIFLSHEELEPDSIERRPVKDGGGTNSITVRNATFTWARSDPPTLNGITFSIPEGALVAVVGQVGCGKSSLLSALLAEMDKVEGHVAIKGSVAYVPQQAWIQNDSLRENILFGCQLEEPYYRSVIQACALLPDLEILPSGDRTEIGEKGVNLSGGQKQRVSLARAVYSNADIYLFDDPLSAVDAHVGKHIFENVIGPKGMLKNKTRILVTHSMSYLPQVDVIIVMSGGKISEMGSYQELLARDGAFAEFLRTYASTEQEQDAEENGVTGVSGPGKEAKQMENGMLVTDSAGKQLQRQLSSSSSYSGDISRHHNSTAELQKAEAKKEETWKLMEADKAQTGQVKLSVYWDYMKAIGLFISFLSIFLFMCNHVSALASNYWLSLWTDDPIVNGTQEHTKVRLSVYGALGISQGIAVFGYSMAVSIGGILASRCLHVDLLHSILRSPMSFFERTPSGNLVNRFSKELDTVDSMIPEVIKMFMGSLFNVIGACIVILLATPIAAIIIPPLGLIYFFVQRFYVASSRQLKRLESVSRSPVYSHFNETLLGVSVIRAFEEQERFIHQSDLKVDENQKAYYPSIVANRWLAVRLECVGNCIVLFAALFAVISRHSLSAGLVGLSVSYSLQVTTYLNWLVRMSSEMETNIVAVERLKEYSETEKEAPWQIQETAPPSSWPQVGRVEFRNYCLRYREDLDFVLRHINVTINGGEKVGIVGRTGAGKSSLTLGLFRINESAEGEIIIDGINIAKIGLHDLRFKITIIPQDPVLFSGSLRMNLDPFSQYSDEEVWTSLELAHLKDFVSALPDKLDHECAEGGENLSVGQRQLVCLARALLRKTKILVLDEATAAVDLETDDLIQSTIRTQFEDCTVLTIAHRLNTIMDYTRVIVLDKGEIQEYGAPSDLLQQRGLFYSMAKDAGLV", "assay": "Induction of nitrosylation of MRP1 protein in FU-resistant human HCT8 cells at 0.25 to 1 uM incubated for 24 hrs by Western blotting method", "format": "cell-based", "details": "hct-8, 24 h", "procedure,_shortened": "as §5"}, "[16]": {"test_system": "Mus musculus", "assay": "Toxicity in ICR mouse assessed as mouse mortality incidence at 0.60 x 10^3 to 2.38 x 10^3 umol/kg administered as single dose via oral gavage measured up to 14 days post treatment", "format": "organism-based", "details": "in vivo, 336 h", "procedure,_shortened": "(§6)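 Adult ICR mice of either sex were randomised and given a single oral gavage dose of 500, 1000, 1500 or 2000 mg/kg in cremophor-EL/DMSO/PBS (1:1:8). Survival, behaviour, water and food intake, body weight and activity were monitored for up to 14 days. Body weights were taken on days 0, 7 and 14.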"}, "[17]": {"test_system": "Mus musculus", "assay": "Toxicity in ICR mouse assessed as abnormality in drinking behavior at 0.60 x 10^3 to 2.38 x 10^3 umol/kg administered as single dose via oral gavage measured up to 14 days post treatment", "format": "organism-based", "details": "in vivo, 336 h", "procedure,_shortened": "as §6"}, "[18]": {"test_system": "Mus musculus", "assay": "Toxicity in ICR mouse assessed as general activity changes at 0.60 x 10^3 to 2.38 x 10^3 umol/kg administered as single dose via oral gavage measured up to 14 days post treatment", "format": "organism-based", "details": "in vivo, 336 h", "procedure,_shortened": "as §6"}, "[19]": {"test_system": "Mus musculus", "assay": "Toxicity in female ICR mouse assessed as body weight level at 2.38 x 10^3 umol/kg administered as single dose via oral gavage measured on day 7 post treatment (reference value: 19.8 +/- 0.92 g)", "format": "organism-based", "details": "in vivo"}, "[20]": {"test_system": "Mus musculus", "assay": "Toxicity in male ICR mouse assessed as body weight level at 2.38 x 10^3 umol/kg administered as single dose via oral gavage measured on day 7 post treatment (reference value: 19.8 +/- 0.92 g)", "format": "organism-based", "details": "in vivo"}, "[21]": {"test_system": "Mus musculus", "assay": "Toxicity in nude BALB/c mouse xenografted with FU-resistant human HCT8 cells assessed as abnormal color changes in heart at 17.8 to 35.7 umol/kg administered as via oral gavage daily for 21 days", "format": "organism-based, HCT-8", "details": "in vivo, 504 h", "procedure,_shortened": "as §4"}, "[22]": {"test_system": "Mus musculus", "assay": "Toxicity in nude BALB/c mouse xenografted with FU-resistant human HCT8 cells assessed as abnormal size changes in heart at 17.8 to 35.7 umol/kg administered as via oral gavage daily for 21 days", "format": "organism-based, HCT-8", "details": "in vivo, 504 h", "procedure,_shortened": "as §4"}, "[23]": {"test_system": "Mus musculus", "assay": "Toxicity in nude BALB/c mouse xenografted with FU-resistant human HCT8 cells assessed as abnormal weight changes in lung at 17.8 to 35.7 umol/kg administered as via oral gavage daily for 21 days", "format": "organism-based, HCT-8", "details": "in vivo, 504 h", "procedure,_shortened": "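Male BALB/c nude mice, 6-8 weeks old, inoculated s.c. in right flank with HCT-8/5-FU cells (2 × 10^6/mouse). Once tumors reached 180-200 mm3 (9-11 days post-implantation), mice were randomized and dosed by gavage daily for 21 consecutive days in cremophor-EL/DMSO/PBS (1:1:8) (vehicle alone 0.2 mL). Body weights recorded on day 1 and day 21. Organ size, color and weights were inspected for liver, kidney, lung and heart. n = 8 per group; mean ± SD.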"}},
  "note": "Activity calls are given as the source filed them. No cut-off for these calls is given here.",
  "data": [
    {"smiles": "COC(=O)[C@]12CCC(C)(C)C[C@H]1[C@H]1C(=O)C=C3[C@@]4(C)C=C(C#N)C(=O)C(C)(C)[C@@H]4CC[C@@]3(C)[C@]1(C)CC2", "note": "[BARDOXOLONE METHYL]", "values": [
      {"measurement": "growth inhibition (GI)", "setting": "[1]", "result": "Active"},
      {"measurement": "inhibition", "setting": "[2]", "result": "Active"},
      {"measurement": "inhibition", "setting": "[3]", "result": "Active"},
      {"measurement": "inhibition", "setting": "[4]", "result": "Active"},
      {"measurement": "Activity", "setting": "[5]", "result": "Non-toxic"}
    ]},
    {"smiles": "CC1(C)CC[C@]2(C(=O)NCC(=O)OCC#CCOc3no[n+]([O-])c3S(=O)(=O)c3ccccc3)CC[C@]3(C)[C@H](C(=O)C=C4[C@@]5(C)C=C(C#N)C(=O)C(C)(C)[C@@H]5CC[C@]43C)[C@@H]2C1", "values": [
      {"measurement": "inhibition of growth at 1 µM", "setting": "[6]", "result": "> 90", "unit": "%"},
      {"measurement": "Activity", "setting": "[7]", "result": "Active"},
      {"measurement": "Activity", "setting": "[8]", "result": "Active"},
      {"measurement": "inhibition", "setting": "[9]", "result": "inactive"},
      {"measurement": "Activity", "setting": "[10]", "result": "Dose-dependent effect"},
      {"measurement": "inhibition", "setting": "[11]", "result": "Dose-dependent effect"},
      {"measurement": "inhibition", "setting": "[12]", "result": "Dose-dependent effect"},
      {"measurement": "inhibition", "setting": "[13]", "result": "Dose-dependent effect"},
      {"measurement": "Activity", "setting": "[14]", "result": "Dose-dependent effect"},
      {"measurement": "Activity", "setting": "[15]", "result": "Dose-dependent effect"},
      {"measurement": "Activity", "setting": "[16]", "result": "Non-toxic"},
      {"measurement": "Activity", "setting": "[17]", "result": "Non-toxic"},
      {"measurement": "Activity", "setting": "[18]", "result": "Non-toxic"},
      {"measurement": "Activity", "setting": "[19]", "result": 25, "unit": "g"},
      {"measurement": "Activity", "setting": "[20]", "result": 26.7, "unit": "g"},
      {"measurement": "Activity", "setting": "[21]", "result": "Non-toxic"},
      {"measurement": "Activity", "setting": "[22]", "result": "Non-toxic"},
      {"measurement": "Activity", "setting": "[23]", "result": "Non-toxic"}
    ]}
  ]
}
